The results in this text go back to ChEMBL document CHEMBL4411272, “Design, synthesis and biological evaluation of AZD9291 derivatives as selective and potent EGFRL858R/T790M inhibitors” (Eur J Med Chem, 2019).

For test [1], the target named is Epidermal growth factor receptor (Homo sapiens, UniProt P00533). As to the kind of experiment: Inhibition of wild-type EGFR (unknown origin) using substrate-biotin by ELISA-based mobility shift assay.
For the next test, the system named is NCI-H1975. As to the kind of experiment: Antiproliferative activity against human NCI-H1975 cells after 72 hrs by MTT assay. The format is functional, cell-based. The conditions noted are these: NCI-H1975, 72 h. Summed up:
(§1)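 MTT assay; cells grown as monolayers in DMEM or RPMI1640 with 10% FBS at 37 °C, 5% CO2 for 24 h, then compound added for 72 h. MTT at 5 μg/mL for 4 h at 37 °C, formazan dissolved in DMSO, absorbance read at 492 nm with 630 nm reference. Each compound tested three times per line; IC50 from averaged determinations.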
For orientation: Tetrazolium dyes change colour on reduction, which living cells bring about.

The species entered for the next test is Homo sapiens. Put plainly: Selectivity ratio of IC50 for wild-type EGFR (unknown origin) to IC50 for EGFR T790M/L858R double mutant (unknown origin).
For test [2], the target named is Epidermal growth factor receptor (Homo sapiens, UniProt P00533, L858R/T790M). Put plainly: Inhibition of EGFR T790M/L858R double mutant (unknown origin) using substrate-biotin by ELISA-based mobility shift assay. (An ELISA detects its analyte on a solid surface through an enzyme-linked reagent.)
Chain of Epidermal growth factor receptor (Homo sapiens, UniProt P00533, L858R/T790M) (P00533 25-1210 T790M/L858R limits assumed): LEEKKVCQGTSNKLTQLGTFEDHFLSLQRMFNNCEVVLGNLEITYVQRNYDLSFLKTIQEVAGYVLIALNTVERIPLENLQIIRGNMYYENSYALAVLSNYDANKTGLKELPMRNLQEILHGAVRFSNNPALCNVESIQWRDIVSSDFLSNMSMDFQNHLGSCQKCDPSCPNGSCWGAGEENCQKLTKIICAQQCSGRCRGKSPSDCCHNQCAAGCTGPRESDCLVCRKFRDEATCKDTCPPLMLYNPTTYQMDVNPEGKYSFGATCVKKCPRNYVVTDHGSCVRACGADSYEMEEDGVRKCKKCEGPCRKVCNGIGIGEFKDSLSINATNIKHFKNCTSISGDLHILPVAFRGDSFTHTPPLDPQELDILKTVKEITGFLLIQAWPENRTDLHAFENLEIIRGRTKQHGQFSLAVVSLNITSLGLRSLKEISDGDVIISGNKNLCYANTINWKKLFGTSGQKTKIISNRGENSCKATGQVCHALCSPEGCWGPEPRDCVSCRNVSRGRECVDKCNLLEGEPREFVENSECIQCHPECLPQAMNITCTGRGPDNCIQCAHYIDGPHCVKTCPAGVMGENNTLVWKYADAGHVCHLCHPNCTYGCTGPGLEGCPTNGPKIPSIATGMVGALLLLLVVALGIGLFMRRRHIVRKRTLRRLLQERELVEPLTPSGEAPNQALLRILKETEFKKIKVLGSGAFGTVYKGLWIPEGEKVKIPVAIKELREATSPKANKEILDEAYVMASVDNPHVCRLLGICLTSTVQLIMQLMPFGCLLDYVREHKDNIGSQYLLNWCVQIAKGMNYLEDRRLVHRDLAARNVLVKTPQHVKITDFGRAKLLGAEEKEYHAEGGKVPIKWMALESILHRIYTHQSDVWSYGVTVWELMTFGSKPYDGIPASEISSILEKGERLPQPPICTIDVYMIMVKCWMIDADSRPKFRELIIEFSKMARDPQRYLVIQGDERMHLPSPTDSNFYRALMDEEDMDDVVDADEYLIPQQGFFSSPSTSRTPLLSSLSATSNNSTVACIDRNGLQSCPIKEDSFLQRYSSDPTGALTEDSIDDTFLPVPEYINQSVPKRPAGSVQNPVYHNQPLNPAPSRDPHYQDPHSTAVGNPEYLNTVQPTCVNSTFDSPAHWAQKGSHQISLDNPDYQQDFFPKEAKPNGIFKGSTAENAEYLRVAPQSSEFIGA
For another test, the system named is HepG2. Put plainly: Antiproliferative activity against human HepG2 cells after 72 hrs by MTT assay. In kind it is functional, cell-based. Particulars: HepG2, 72 h. Summed up:
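MTT assay; cells grown as monolayers in DMEM or RPMI1640 with 10% FBS at 37 °C, 5% CO2 for 24 h, then compound added for 72 h. Each compound tested three times per line; IC50 from averaged determinations.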

The subject of a further test is A549. As to the kind of experiment: Antiproliferative activity against human A549 cells after 72 hrs by MTT assay. The conditions noted are these: A549, 72 h. The format is functional, cell-based. The procedure, abridged:
as §1

Chain of Epidermal growth factor receptor (Homo sapiens, UniProt P00533) (P00533 whole entry): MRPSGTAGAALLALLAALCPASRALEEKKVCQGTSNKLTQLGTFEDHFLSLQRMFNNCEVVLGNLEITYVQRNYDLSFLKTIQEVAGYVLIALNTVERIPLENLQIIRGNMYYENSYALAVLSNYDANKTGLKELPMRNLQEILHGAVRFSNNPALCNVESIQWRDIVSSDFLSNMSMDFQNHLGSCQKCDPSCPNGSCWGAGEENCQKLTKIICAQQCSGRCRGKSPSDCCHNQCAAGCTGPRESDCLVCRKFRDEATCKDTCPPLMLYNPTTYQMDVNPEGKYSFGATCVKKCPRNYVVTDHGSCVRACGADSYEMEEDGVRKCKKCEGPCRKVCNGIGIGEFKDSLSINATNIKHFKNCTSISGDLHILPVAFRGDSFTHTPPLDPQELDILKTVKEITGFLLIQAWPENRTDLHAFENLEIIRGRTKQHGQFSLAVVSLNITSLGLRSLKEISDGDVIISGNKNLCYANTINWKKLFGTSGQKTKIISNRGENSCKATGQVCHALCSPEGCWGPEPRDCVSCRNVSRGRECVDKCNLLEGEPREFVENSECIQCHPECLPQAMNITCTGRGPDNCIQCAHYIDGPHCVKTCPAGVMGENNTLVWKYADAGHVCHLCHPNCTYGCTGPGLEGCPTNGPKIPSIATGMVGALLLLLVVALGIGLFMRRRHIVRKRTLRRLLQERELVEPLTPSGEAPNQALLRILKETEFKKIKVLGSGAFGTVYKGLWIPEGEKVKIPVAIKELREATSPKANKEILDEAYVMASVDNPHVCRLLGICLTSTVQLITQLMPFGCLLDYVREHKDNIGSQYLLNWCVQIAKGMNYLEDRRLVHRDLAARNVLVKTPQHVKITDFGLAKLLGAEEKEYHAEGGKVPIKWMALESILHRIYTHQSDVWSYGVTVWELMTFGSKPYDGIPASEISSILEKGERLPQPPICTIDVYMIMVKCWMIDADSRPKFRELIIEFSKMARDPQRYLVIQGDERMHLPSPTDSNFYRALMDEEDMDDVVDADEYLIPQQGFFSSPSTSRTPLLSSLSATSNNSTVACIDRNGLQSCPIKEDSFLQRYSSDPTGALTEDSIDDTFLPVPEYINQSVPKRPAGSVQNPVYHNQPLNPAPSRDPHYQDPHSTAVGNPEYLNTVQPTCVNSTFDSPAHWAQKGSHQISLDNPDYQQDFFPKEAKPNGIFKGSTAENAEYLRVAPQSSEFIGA

`CC/C=C\C(=O)Nc1cc(Nc2ncc(C#N)c(-c3cn(C)c4ccccc34)n2)c(OC)cc1N(C)CCN(C)C`: the IC50 (commonly the concentration that inhibits the measured activity by half) in test [1] is 387 nM; in the test with NCI-H1975 it was 1150 nM; in test [2] it was 16 nM; in the test with HepG2, 1.36 µM; in the test on A549, 162 nM. In the test listed under Homo sapiens, the Ratio IC50 was 24.2.

For `C=CC(=O)Nc1cc(Nc2nc(C)cc(-c3cn(C)c4ccc(F)cc34)n2)c(OC)cc1N(C)CCN(C)C`, the IC50 in test [1] was 1090 nM; in the test with NCI-H1975 it was 3830 nM; in test [2], 591 nM; in the test on HepG2, 4.28 µM; in the test on A549 it was 1490 nM. Besides, the Ratio IC50 in the test filed under Homo sapiens was 1.9.

`COc1cc(N(C)CCN(C)C)c(NC(=O)/C=C\C(C)C)cc1Nc1nc(C)cc(-c2cn(C)c3ccc(F)cc23)n1`: the IC50 in test [1] is over 2000 nM; with NCI-H1975, 8520 nM; in test [2], 892 nM; in the test on HepG2, 14 µM; in the test on A549, 9080 nM.

`C=C(F)C(=O)Nc1cc(Nc2nccc(-c3cn(C)c4ccccc34)n2)c(OC)cc1N(C)CCN(C)C`: the IC50 in test [1] worked out at 65 nM; with NCI-H1975, 4230 nM; in test [2], 6 nM; with HepG2 it was 3.79 µM; in the test on A549, 2460 nM. The Ratio IC50 in the test listed under Homo sapiens stood at 10.8.

With `CC/C=C\C(=O)Nc1cc(Nc2nccc(-c3cn(C)c4ccc(F)cc34)n2)c(OC)cc1N(C)CCN(C)C`, the IC50 in test [1] was determined as 684 nM; in the test with NCI-H1975, 2600 nM; in test [2], 388 nM; in the test with HepG2, 5.29 µM; in the test on A549, 3600 nM. For the same compound, in the test listed under Homo sapiens, the Ratio IC50 is 1.8.

In the case of `COc1cc(N(C)CCN(C)C)c(NC(=O)/C=C\C(C)C)cc1Nc1ncc(C#N)c(-c2cn(C)c3ccc(F)cc23)n1`, the IC50 in test [1] was 415 nM; with NCI-H1975, 1130 nM; in test [2], 360 nM; in the test with HepG2, 2.84 µM; with A549, 185 nM. For the same compound, in the test filed under Homo sapiens, the Ratio IC50 turned out to be 1.2.

For the compound `C=CC(=O)Nc1cc(Nc2ncc(C#N)c(-c3cn(C)c4ccc(F)cc34)n2)c(OC)cc1N(C)CCN(C)C`, the IC50 is over 2000 nM in test [1]; 11400 nM with NCI-H1975; over 2000 nM in test [2]; 17.5 µM in the test with HepG2; 9700 nM in the test on A549.

In the case of `C=C(Cl)C(=O)Nc1cc(Nc2nc(C)cc(-c3cn(C)c4ccccc34)n2)c(OC)cc1N(C)CCN(C)C`, the IC50 in test [1] amounted to 83 nM; with NCI-H1975, 2230 nM; in test [2] it was 10 nM; in the test on HepG2, 3.64 µM; in the test with A549 it was 1730 nM. Besides, the Ratio IC50 in the test filed under Homo sapiens amounted to 8.3.

Consider `C/C=C\C(=O)Nc1cc(Nc2nccc(-c3cn(C)c4ccccc34)n2)c(OC)cc1N(C)CCN(C)C`, for which the IC50 in test [1] worked out at 395 nM; in the test with NCI-H1975, 4540 nM; in test [2], 52 nM; in the test on HepG2 it was 6.93 µM; in the test on A549 it was 660 nM. In addition, the Ratio IC50 in the test filed under Homo sapiens stood at 7.6.

For `COc1cc(N(C)CCN(C)C)c(NC(=O)C=C(C)C)cc1Nc1nccc(-c2cn(C)c3ccccc23)n1`, the IC50 was 1280 nM in test [1]; 5610 nM in the test with NCI-H1975; 209 nM in test [2]; 5.66 µM with HepG2; 4100 nM with A549. In addition, the Ratio IC50 in the test filed under Homo sapiens came to 6.1.

For `CCC/C=C\C(=O)Nc1cc(Nc2ncc(C#N)c(-c3cn(C)c4ccccc34)n2)c(OC)cc1N(C)CCN(C)C`, the IC50 in test [1] was determined as 377 nM; in the test with NCI-H1975, 823 nM; in test [2], 37 nM; in the test with HepG2, 1.69 µM; in the test with A549, 166 nM. Further, in the test filed under Homo sapiens, the Ratio IC50 came out at 10.2.

Take `COc1cc(N(C)CCN(C)C)c(NC(=O)/C=C\C(C)C)cc1Nc1nc(C)cc(-c2cn(C)c3ccccc23)n1`: the IC50 was over 2000 nM in test [1]; 1230 nM in the test on NCI-H1975; 38 nM in test [2]; 3.55 µM with HepG2; 1070 nM in the test with A549.

Consider `COc1cc(N(C)CCN(C)C)c(NC(=O)/C=C\C(C)C)cc1Nc1nccc(-c2cn(C)c3ccccc23)n1`, for which the IC50 in test [1] was over 2000 nM; in the test on NCI-H1975, 1820 nM; in test [2] it was 397 nM; with HepG2, 4.39 µM; in the test on A549 it was 612 nM.

For `CC/C=C\C(=O)Nc1cc(Nc2nc(C)cc(-c3cn(C)c4ccccc34)n2)c(OC)cc1N(C)CCN(C)C`, the IC50 stood at 1260 nM in test [1]; 1990 nM in the test with NCI-H1975; 18 nM in test [2]; 2.05 µM with HepG2; 1080 nM in the test on A549. Further, the Ratio IC50 in the test listed under Homo sapiens was determined as 69.7.

On to `CC/C=C\C(=O)Nc1cc(Nc2ncc(C#N)c(-c3cn(C)c4ccc(F)cc34)n2)c(OC)cc1N(C)CCN(C)C`, for which the IC50 in test [1] was over 2000 nM; with NCI-H1975, 10200 nM; in test [2], over 2000 nM; with HepG2, 5.88 µM; in the test with A549, 4720 nM.

Take `C=C(Cl)C(=O)Nc1cc(Nc2ncc(C#N)c(-c3cn(C)c4ccccc34)n2)c(OC)cc1N(C)CCN(C)C`: the IC50 came out at 137 nM in test [1]; 1620 nM with NCI-H1975; 20 nM in test [2]; 0.115 µM with HepG2; 133 nM in the test with A549. Besides, the Ratio IC50 in the test listed under Homo sapiens is 6.9.

Regarding `CC/C=C\C(=O)Nc1cc(Nc2nc(C)cc(-c3cn(C)c4ccc(F)cc34)n2)c(OC)cc1N(C)CCN(C)C`, the IC50 in test [1] is over 2000 nM; in the test on NCI-H1975 it was 10400 nM; in test [2] it was 998 nM; with HepG2 it was 11 µM; in the test on A549, 9150 nM.

As for `C=C(Cl)C(=O)Nc1cc(Nc2nccc(-c3cn(C)c4ccccc34)n2)c(OC)cc1N(C)CCN(C)C`, the IC50 in test [1] turned out to be 257 nM; in the test with NCI-H1975 it was 1290 nM; in test [2] it was 33 nM; in the test on HepG2 it was 1.39 µM; in the test with A549, 7520 nM. In addition, the Ratio IC50 in the test listed under Homo sapiens was 7.8.

Consider `COc1cc(N(C)CCN(C)C)c(NC(=O)C(Cl)=C(Cl)Cl)cc1Nc1nccc(-c2cn(C)c3ccccc23)n1`, for which the IC50 in test [1] is over 2000 nM; with NCI-H1975, over 50000 nM; in test [2], over 2000 nM; in the test with HepG2, over 50 µM; in the test with A549, over 50000 nM.

With `COc1cc(N(C)CCN(C)C)c(NC(=O)/C=C\C(C)C)cc1Nc1nccc(-c2cn(C)c3ccc(F)cc23)n1`, the IC50 in test [1] is 977 nM; in the test on NCI-H1975 it was 7360 nM; in test [2] it was over 2000 nM; in the test with HepG2, 3.92 µM; in the test on A549, 6140 nM.

In the case of `CC/C=C\C(=O)Nc1cc(Nc2nccc(-c3cn(C)c4ccccc34)n2)c(OC)cc1N(C)CCN(C)C`, the IC50 in test [1] came to 1280 nM; in the test on NCI-H1975 it was 3860 nM; in test [2], 177 nM; in the test on HepG2 it was 6.67 µM; in the test on A549, 1530 nM. In addition, in the test listed under Homo sapiens, the Ratio IC50 came to 7.2.

In the case of `C=CC(=O)Nc1cc(Nc2ncc(C#N)c(-c3cn(C)c4ccccc34)n2)c(OC)cc1N(C)CCN(C)C`, the IC50 stood at 311 nM in test [1]; 1190 nM in the test with NCI-H1975; 25 nM in test [2]; 0.768 µM with HepG2; 308 nM in the test with A549. For the same compound, the Ratio IC50 in the test filed under Homo sapiens stood at 12.4.

For `COc1cc(N(C)CCN(C)C)c(NC(=O)/C=C\C(C)C)cc1Nc1ncc(C#N)c(-c2cn(C)c3ccccc23)n1`, the IC50 was determined as 985 nM in test [1]; 1110 nM in the test on NCI-H1975; 219 nM in test [2]; 1.81 µM in the test with HepG2; 1100 nM in the test on A549. In the test filed under Homo sapiens, the Ratio IC50 was 4.5.

In the case of `C=CC(=O)Nc1cc(Nc2nccc(-c3cn(C)c4ccccc34)n2)c(OC)cc1N(C)CCN(C)C` [OSIMERTINIB], the figures for the IC50 in the test on NCI-H1975 and in the test on A549 were […] and 615 nM, respectively.

For `C=CC(=O)Nc1cc(Nc2nc(C)cc(-c3cn(C)c4ccccc34)n2)c(OC)cc1N(C)CCN(C)C`, the IC50 is 1340 nM in test [1]; 4810 nM in the test with NCI-H1975; 93 nM in test [2]; 12.6 µM in the test with HepG2; 2910 nM in the test with A549. For the same compound, the Ratio IC50 in the test listed under Homo sapiens was 14.5.

As to `C=CC(=O)Nc1cc(Nc2nccc(-c3cn(C)c4ccc(F)cc34)n2)c(OC)cc1N(C)CCN(C)C`, the IC50 was 8.7 nM in test [1]; 254 nM in the test with NCI-H1975; 0.07 nM in test [2]; 0.429 µM in the test on HepG2; 329 nM with A549. The Ratio IC50 in the test listed under Homo sapiens was 124.

As to `CCC/C=C\C(=O)Nc1cc(Nc2ncc(C#N)c(-c3cn(C)c4ccc(F)cc34)n2)c(OC)cc1N(C)CCN(C)C`, the IC50 was found to be 1060 nM in test [1]; 2420 nM with NCI-H1975; 201 nM in test [2]; 2.01 µM in the test with HepG2; 741 nM in the test with A549. Moreover, the Ratio IC50 in the test listed under Homo sapiens was determined as 5.3.

On to `CCC/C=C\C(=O)Nc1cc(Nc2nccc(-c3cn(C)c4ccccc34)n2)c(OC)cc1N(C)CCN(C)C`, for which the IC50 in test [1] worked out at 1500 nM; in the test on NCI-H1975 it was 1220 nM; in test [2] it was 203 nM; in the test with HepG2, 0.431 µM; with A549, 808 nM. Also, in the test listed under Homo sapiens, the Ratio IC50 is 7.4.

Take `CCC/C=C\C(=O)Nc1cc(Nc2nc(C)cc(-c3cn(C)c4ccc(F)cc34)n2)c(OC)cc1N(C)CCN(C)C`: the IC50 is over 2000 nM in test [1]; 12200 nM in the test with NCI-H1975; 923 nM in test [2]; 12.1 µM in the test on HepG2; 13300 nM in the test with A549.
